Experimental data published in PMC2610486 (Bioorganic & medicinal chemistry, 2008).

Columns and labels:
[1] = target: CYP3A4 (Homo sapiens, UniProt P08684); assay: Testosterone-6-hydroxylase activity in HepG2/C3A cell culture; type: cell-based; settings: HepG2/C3A cultures; 50 µM testosterone, 48 hr
Outline: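 Confluent HepG2 cultures were pre-incubated 4 h with test compound or ethanol control, then 50 µM testosterone was added. After 48 h incubation, medium was extracted with ethyl acetate and 6-hydroxytestosterone, as its trimethylsilyl ether, was quantified by GC-MS. Results are percent inhibition, given as means and standard deviation.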

[2] = test system: HepG2 cells; type: cell-based, human; settings: HepG2 cultures
[3] = test system: tocopherol ω-hydroxylase; assay: Tissue enrichment in δ-tocopherol in mice fed δ-tocopherol with or without 1; type: in vivo, mouse
Outline: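 Two groups of three male FVB/N mice were fed 10 days on ground chow with δ-tocopherol (6000 mg/kg diet), with or without test compound (500 mg/kg diet). Compound in ethanol and δ-tocopherol were premixed in diglyceride oil, then added to chow. Mice were fasted 5 h and euthanised. Plasma, liver and bile tocopherols were measured by GC-MS with d9-α-tocopherol internal standard. Results are δ-/α-tocopherol ratios, given as means and SD.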

[4] = target: T1, Cyp4F2 (tocopherol-ω-hydroxylase) (Homo sapiens, UniProt P78329); assay: Inhibition of γ-tocopherol metabolism; type: cell-based; settings: HepG2 cells; at concentrations as low as 250 nM
T1 sequence (P78329 5-520): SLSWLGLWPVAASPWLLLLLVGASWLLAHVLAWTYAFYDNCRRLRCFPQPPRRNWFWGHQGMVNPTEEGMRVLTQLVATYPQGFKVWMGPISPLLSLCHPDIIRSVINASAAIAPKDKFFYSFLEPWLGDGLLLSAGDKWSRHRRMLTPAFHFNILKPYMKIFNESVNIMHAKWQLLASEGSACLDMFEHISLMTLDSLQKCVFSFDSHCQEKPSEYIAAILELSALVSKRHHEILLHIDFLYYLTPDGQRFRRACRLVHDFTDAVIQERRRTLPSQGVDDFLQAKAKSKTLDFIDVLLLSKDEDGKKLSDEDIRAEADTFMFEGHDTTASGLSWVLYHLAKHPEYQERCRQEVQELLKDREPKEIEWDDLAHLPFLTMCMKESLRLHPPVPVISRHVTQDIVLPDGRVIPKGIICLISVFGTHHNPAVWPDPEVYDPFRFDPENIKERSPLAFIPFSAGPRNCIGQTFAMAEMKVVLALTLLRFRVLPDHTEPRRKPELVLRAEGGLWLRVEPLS

[5] = male FVB/N mice, 500 mg 1 per kg diet with δ-tocopherol 6000 mg per kg diet, 10 days, P<0.05

Sequence of CYP3A4 (P08684 whole entry): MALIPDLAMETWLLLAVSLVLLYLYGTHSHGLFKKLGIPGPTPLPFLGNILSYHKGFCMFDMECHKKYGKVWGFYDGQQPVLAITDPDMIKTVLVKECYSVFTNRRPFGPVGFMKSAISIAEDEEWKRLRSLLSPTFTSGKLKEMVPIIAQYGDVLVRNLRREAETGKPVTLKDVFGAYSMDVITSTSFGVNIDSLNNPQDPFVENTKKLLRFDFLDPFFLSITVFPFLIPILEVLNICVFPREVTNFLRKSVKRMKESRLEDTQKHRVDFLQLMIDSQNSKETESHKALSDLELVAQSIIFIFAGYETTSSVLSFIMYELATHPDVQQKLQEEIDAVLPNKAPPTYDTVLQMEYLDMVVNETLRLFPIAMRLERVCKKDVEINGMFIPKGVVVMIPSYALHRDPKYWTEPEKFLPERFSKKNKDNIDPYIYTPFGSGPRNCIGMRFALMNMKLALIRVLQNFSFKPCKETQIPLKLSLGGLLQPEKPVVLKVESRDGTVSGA

Structure (SMILES)	Effect on testosterone-6-hydroxylase (CYP3A4) activity (qualitative) [1]	Effect on total cell protein [2]	Morphology of monolayers [2]	Level of δ-tocopherol in mice ([3]; 1 at 500 mg per kg of diet that also contained δ-tocopherol)	Change in δ-tocopherol / α-tocopherol ratio in bile [3, 5]	Change in δ-tocopherol / α-tocopherol ratio in liver [3, 5]	Effect on α-tocopherol status ([3]; mice fed δ-tocopherol with or without 1)	Inhibition of γ-tocopherol metabolism [4]
Cc1c(C)c2c(c(C)c1O)CC[C@@](C)(CCCCCCCCCn1ccnc1)O2 [Compound 1, (R)-2-(9-(1H-imidazol-1-yl)nonyl)-2,5,7,8-tetramethylchroman-6-ol]	inhibited	no effect	normal	raised	tripled	doubling	no evidence that α-tocopherol status was affected	complete inhibition
Cc1c(C)c2c(c(C)c1O)CC[C@@](C)(CCCCCCCCCn1cncn1)O2 [Compound 2, (R)-2-(9-(1H-1,2,4-triazol-1-yl)nonyl)-2,5,7,8-tetramethylchroman-6-ol]	inhibited							
Cc1c(C)c2c(c(C)c1O)CC[C@@](C)(CCCCCCCCCn1ccnn1)O2 [Compound 3, (R)-2-(9-(1H-1,2,3-triazol-1-yl)nonyl)-2,5,7,8-tetramethylchroman-6-ol]	inhibited							
